One assay deals with CCRF-CEM. As to the kind of experiment: Cytotoxicity against human CEM cells by alamar blue assay. It is filed as functional, cell-based. In general terms: Alamar Blue is a resazurin reagent that responds to reducing activity.
Assay [1] can be described thus: Cytotoxicity against human fibroblast cells by alamar blue assay. It is filed as cell-based.
For the next assay, the system named is MCF7. As to the kind of experiment: Cytotoxicity against human MCF7 cells by alamar blue assay. It is filed as functional, cell-based.
Assay [2] can be described thus: Inhibition of angiogenesis in endothelial cells assessed as inhibition of tube formation after 18 hrs by inverted microscopic analysis. It is filed as functional, cell-based. As to conditions: Endothelial cell.
The test system of another assay is NCI-H460. As to the kind of experiment: Cytotoxicity against human NCI-H460 cells by alamar blue assay. It is filed as functional, cell-based.
Another assay relates to HT-29. As to the kind of experiment: Cytotoxicity against human HT-29 cells by alamar blue assay. It is filed as functional, cell-based.
A further assay concerns the target Tubulin (Sus scrofa, UniProt P02554+P02550). As to the kind of experiment: Inhibition of porcine brain tubulin polymerization after 60 mins. A digest of the protocol: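 Porcine brain tubulin (50 ul of 11 mg/ml stock) in Mes buffer (0.1 M Mes, 1 mM EGTA, 0.5 mM MgCl2, pH 6.6) with GTP (20 ul of 5 mM stock), plate prechilled 4 °C, drug added in DMSO; A350 recorded at ambient temperature for 60 min against drug blanks. IC50 read graphically as percent of control assembly.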

Assay [3] in a line: Ratio of CA-1 IC50 to compound IC50 for inhibition of angiogenesis in endothelial cells. It is filed as functional, Endothelial cell.

Structures are written as SMILES. pIC50: −log10 of the molar value.

For the compound `COc1cc(-n2cc(-c3ccc(OC)c([N+](=O)[O-])c3[N+](=O)[O-])nn2)cc(OC)c1OC`, the negative logarithm of the IC50 (pIC50) in the assay with CCRF-CEM was < 4.00; in assay [1], < 4.00; in the assay with MCF7, < 4.00; in assay [2] it was < 5.00; in the assay on NCI-H460 it was 4.74; in the assay on HT-29 it was < 4.00.

As for `COc1ccc(-c2cn(-c3cc(OC)c(OC)c(OC)c3)nn2)c(N)c1N`, the pIC50 in the assay with CCRF-CEM was < 4.00; in assay [1], < 4.00; in the assay with MCF7 it was < 4.00; in assay [2], < 5.00; in the assay on NCI-H460, 4.53; in the assay with HT-29, < 4.00.

Regarding `COc1cc(-n2nncc2-c2ccc3c(c2O)OCO3)cc(OC)c1OC`, the negative logarithm of the IC50 (pIC50) in the assay on CCRF-CEM is < 4.00; in assay [1] it was < 4.00; in the assay on MCF7, < 4.00; in assay [2] it was 5.47; with NCI-H460 it was 5.13; in the assay on HT-29, 5.06. At Tubulin, this compound had an IC50 of 17.1 µM.

On to `COc1cc(-n2nncc2-c2ccc3c(c2O)OC(C)(C)O3)cc(OC)c1OC`, for which the pIC50 is < 4.00 in the assay with CCRF-CEM; < 4.00 in assay [1]; 4.33 with MCF7; < 5.00 in assay [2]; 4.77 in the assay on NCI-H460; < 4.00 with HT-29. For the same compound, on Tubulin, the IC50 was > 20 µM.

For `COc1ccc(-c2cnnn2-c2cc(OC)c(OC)c(OC)c2)c(F)c1F`, the pIC50 is < 4.00 in the assay with CCRF-CEM; < 4.00 in assay [1]; 4.57 in the assay on MCF7; 6.52 in assay [2]; 5.31 with NCI-H460; 5.72 in the assay with HT-29. Moreover, the IC50 against Tubulin was 15.6 µM. Moreover, the “Ratio IC50” value in assay [3] turned out to be 10.

As to `COc1cc(-n2nncc2-c2ccc(OC)c([N+](=O)[O-])c2[N+](=O)[O-])cc(OC)c1OC`, the pIC50 is 4.59 in the assay on CCRF-CEM; 4.50 in assay [1]; 5.21 in the assay with MCF7; 5.36 in assay [2]; 6.15 in the assay with NCI-H460; 4.92 in the assay on HT-29. For the same compound, on Tubulin, the IC50 was > 20 µM.

`COc1ccc(-c2cnnn2-c2cc(OC)c(OC)c(OC)c2)c(O)c1O` came in with an IC50 at Tubulin of 10.1 µM. In other words, the double-digit micromolar range.

On to `COc1ccc(/C=C\c2cc(OC)c(OC)c(OC)c2)c(O)c1O` [COMBRETASTATIN A-1], for which the pIC50 with CCRF-CEM was < 4.00; in assay [1], < 4.00; with MCF7 it was 4.12; in assay [2] it was 5.49; with NCI-H460, 5.74; in the assay on HT-29, 6.05. For the same compound, the half-maximal inhibitory concentration (IC50) against Tubulin is 3.5 µM.

Take `COc1ccc(-n2nncc2-c2cc(OC)c(OC)c(OC)c2)c(O)c1O`: the pIC50 in the assay on CCRF-CEM is < 4.00; in assay [1], < 4.00; in the assay on MCF7 it was < 4.00; in assay [2], < 5.00; with NCI-H460, 4.58; with HT-29 it was 4.19. In addition, at Tubulin, the half-inhibitory concentration (IC50) was > 20 µM.

As to `COc1ccc(-c2cnnn2-c2cc(OC)c(OC)c(OC)c2)c(N)c1N`, the pIC50 in the assay with CCRF-CEM was < 4.00; in assay [1] it was < 4.00; in the assay with MCF7, 4.41; in assay [2], 6.52; in the assay with NCI-H460, 4.76; with HT-29 it was 4.76. The half-maximal inhibitory concentration (IC50) on Tubulin was determined as 5.2 µM. Further, the “Ratio IC50” value in assay [3] was 10.

For `COc1ccc(/C=C\c2cc(OC)c(OC)c(OC)c2)cc1O` [COMBRETASTATIN A4], the negative-log IC50 (pIC50) with CCRF-CEM is < 4.00; in assay [1], < 4.00; in the assay with MCF7, 4.31; in assay [2], 8.00; in the assay with NCI-H460, 5.36; in the assay on HT-29, 6.40.

One may read the pIC50 as the IC50 on a negative log10 scale, so that one unit is a factor of ten. What is called IC50 is the midpoint of a concentration-inhibition curve. Low readings indicate inhibition by little substance, high ones a need for much substance.

These data come from ChEMBL document CHEMBL1926575, “Synthesis, biological evaluation and molecular modeling of 1,2,3-triazole analogs of combretastatin A-1” (Bioorg Med Chem, 2012).
